The values below come from the RNAGym collection of RNA variant scans (doi:10.1002/anie.201605470).

Sequences and labels used below:
B1: Osa-1-4 twister ribozyme (parent)
chain: CCGCCUAACACUGCCAAUGCCGGUCCCAAGCCCGGAUAAAAGUGGAGGGGGCGG

The variants in this data set derive from B1. Briefly: self-cleavage, relative activity (ratio to wild type); higher = more cleavage; co-transcriptional. A digest of the protocol: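 A DNA template encoding a 54-nucleotide twister ribozyme from Oryza sativa was made so that each of the 48 positions downstream of the cleavage site carried 97 % wild-type base and 1 % of each other base. Transcription in vitro ran for 2 h at 37 °C, during which the ribozyme could cleave itself. Reverse transcription used a template-switching oligonucleotide, and the products were PCR-amplified and deep-sequenced. Each read was scored as cleaved or uncleaved by whether upstream sequence was present, and relative activity is the fraction cleaved normalised to wild type.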
Consider A40G C9G, for which the self-cleavage was determined as 0.18.

Regarding A40G C9U, the self-cleavage was found to be 0.23. For A40G G22A the value was 0.46; for A40G G22U, 0.16; for A40G G22C, 0.06. As for A39U C52G, the self-cleavage worked out at 1.01. For A39U C52U the value was 1; for A39U C52A, 0.96.

As for A40C C31A, the self-cleavage was 0.02. Consider A40C C31G, for which the self-cleavage was 0.02.

Regarding A40C C31U, the self-cleavage came to 0.06. For A40G G50A, the self-cleavage came out at 0.43. On to A40G G50U, for which the self-cleavage is 0.54. As for A40G G50C, the self-cleavage turned out to be 0.29. To A39U G30U belongs 0.05. A39U G30A: the self-cleavage was 0.04. For A39U G30C, the self-cleavage is 0.05.

With A40C G30U, the self-cleavage was determined as 0.01. Take A40C G30A: the self-cleavage was found to be 0.02. Regarding A40C G30C, the self-cleavage came to 0.02.

A39U U24G: the self-cleavage turned out to be 0.03. For the variant A39U U24A, the self-cleavage is 0.07. As for A39U U24C, the self-cleavage stood at 0.12. As to A40G G44A, the self-cleavage came out at 0.21.

On to A40G G44U, for which the self-cleavage was 0.38. For A40G G44C the value was 0.64; for A39U G49A, 0.11.

Take A39U G49C: the self-cleavage amounted to 0.06. To A39U G49U belongs 0.08; to A40G C32G, 0.1. Consider A40G C32A, for which the self-cleavage turned out to be 0.06. Regarding A40G C32U, the self-cleavage is 0.09.

For the variant A40C C11U, the self-cleavage stood at 0.07. For A40C C11A, the self-cleavage amounted to 0.05. For A40C C11G the value was 0.03. With A40C C25G, the self-cleavage was 0.03. To A40C C25A belongs 0.03; to A40C C25U, 0.04. For A39U C33A, the self-cleavage is 0.09.

With A39U C33G, the self-cleavage turned out to be 0.07. Consider A39U C33U, for which the self-cleavage came out at 0.52.

For A40C C26G, the self-cleavage came out at 0.02. For A40C C26A the value was 0.02; for A40C C26U, 0.04; for A40G C11U, 0.32. With A40G C11A, the self-cleavage is 0.14.

Consider A40G C11G, for which the self-cleavage stood at 0.13. To A40G G13U belongs 0.02; to A40G G13A, 0.06.

A40G G13C: the self-cleavage worked out at 0.03. As to A40G G54U, the self-cleavage came out at 0.46. To A40G G54C belongs 0.26; to A40G G54A, 0.3. For A40G U24G the value was 0.02. Consider A40G U24C, for which the self-cleavage was determined as 0.08. Regarding A40G U24A, the self-cleavage is 0.07. To A40G C31G belongs 0.08; to A40G C31A, 0.03. For the variant A40G C31U, the self-cleavage came out at 0.16.

Consider A39U C27A, for which the self-cleavage is 0.12. In the case of A39U C27U, the self-cleavage is 0.12. To A39U C27G belongs 0.09.

As for A40C A7U, the self-cleavage came to 0.02. With A40C A7G, the self-cleavage stood at 0.06. To A40C A7C belongs 0.02.

Turning to A40G C15A, the self-cleavage is 0.13.

For A40G C15U, the self-cleavage came to 0.13. On to A40G C15G, for which the self-cleavage stood at 0.14.

With A40C G34U, the self-cleavage came out at 0.05.

In the case of A40C G34A, the self-cleavage is 0.06. For A40C G34C the value was 0.06; for A40C U43C, 0.07.

Turning to A40C U43A, the self-cleavage worked out at 0.07. For A40C U43G, the self-cleavage came out at 0.07. To A40G C21A belongs 0.25; to A40G C21U, 0.79; to A40G C21G, 0.08. As for A39U G22U, the self-cleavage was found to be 0.67. On to A39U G22A, for which the self-cleavage is 0.93. On to A39U G22C, for which the self-cleavage came out at 0.06.

With A39U G50U, the self-cleavage amounted to 1.01. On to A39U G50C, for which the self-cleavage was determined as 0.82.

In the case of A39U G50A, the self-cleavage is 0.63. For the variant A40G U18C, the self-cleavage stood at 0.72. In the case of A40G U18A, the self-cleavage turned out to be 0.88.

As to A40G U18G, the self-cleavage stood at 0.76. As for A40G C52U, the self-cleavage was found to be 0.94. As for A40G C52G, the self-cleavage turned out to be 0.65. For A40G C52A, the self-cleavage was 0.52. In the case of A40U A7U, the self-cleavage is 0.08.

For A40U A7G, the self-cleavage was 0.13.

For the variant A40U A7C, the self-cleavage worked out at 0.04.

Consider A40C G47C, for which the self-cleavage turned out to be 0.03. For A40C G47U the value was 0.04; for A40C G47A, 0.05. For A39U C32U the value was 0.11.

As for A39U C32A, the self-cleavage came to 0.08. A39U C32G: the self-cleavage was 0.1. For A40G C20G, the self-cleavage came to 0.1. To A40G C20U belongs 0.91; to A40G C20A, 0.78; to A40G G30C, 0.04. In the case of A40G G30A, the self-cleavage stood at 0.03. Turning to A40G G30U, the self-cleavage was 0.05.

Regarding A40C C32A, the self-cleavage was 0.04. Take A40C C32U: the self-cleavage worked out at 0.03. A40C C32G: the self-cleavage amounted to 0.03. As to A40G C25A, the self-cleavage is 0.06.

Take A40G C25G: the self-cleavage stood at 0.06.

For A40G C25U, the self-cleavage was determined as 0.14. A40U A8U: the self-cleavage was 0.07. Turning to A40U A8C, the self-cleavage is 0.05. A40U A8G: the self-cleavage was 0.15.

In the case of A40C C14U, the self-cleavage worked out at 0.05. For A40C C14A the value was 0.04; for A40C C14G, 0.03; for A39U G51A, 0.61. As for A39U G51U, the self-cleavage was determined as 0.28. With A39U G51C, the self-cleavage came out at 0.06. To A40G A46C belongs 0.06; to A40G A46G, 0.05. With A40G A46U, the self-cleavage turned out to be 0.08. For A40C G35C, the self-cleavage came out at 0.05. Regarding A40C G35A, the self-cleavage is 0.08. Take A40C G35U: the self-cleavage is 0.08.

Take A40C C27U: the self-cleavage came to 0.03. In the case of A40C C27G, the self-cleavage amounted to 0.02. As to A40C C27A, the self-cleavage stood at 0.05. A40G G35U: the self-cleavage turned out to be 0.69. As for A40G G35C, the self-cleavage stood at 0.12. To A40G G35A belongs 0.71.

With A40G G19A, the self-cleavage was 0.18.

For A40G G19C, the self-cleavage was 0.07. On to A40G G19U, for which the self-cleavage stood at 0.11. As for A40C U18G, the self-cleavage turned out to be 0.09. For A40C U18C, the self-cleavage was 0.08. To A40C U18A belongs 0.07. To A40G C27A belongs 0.11; to A40G C27G, 0.09; to A40G C27U, 0.11. Regarding A40U A41G, the self-cleavage is 0.1. To A40U A41C belongs 0.87; to A40U A41U, 0.83; to A39U G54C, 0.73.

Take A39U G54A: the self-cleavage worked out at 0.73. As for A39U G54U, the self-cleavage worked out at 0.77. Consider A40C G13C, for which the self-cleavage was 0.01. To A40C G13A belongs 0.03. For the variant A40C G13U, the self-cleavage was determined as 0.01. For A40C C52A, the self-cleavage amounted to 0.11. As to A40C C52G, the self-cleavage stood at 0.09. For A40C C52U the value was 0.1; for A40C C9U, 0.05; for A40C C9A, 0.02. Turning to A40C C9G, the self-cleavage stood at 0.07. To A40C G53C belongs 0.04. As for A40C G53U, the self-cleavage came out at 0.05. A40C G53A: the self-cleavage was 0.09. Take A39U G23C: the self-cleavage was found to be 0.06. In the case of A39U G23U, the self-cleavage was 0.05.

Regarding A39U G23A, the self-cleavage is 0.26.

Turning to A40C G19U, the self-cleavage stood at 0.04. Regarding A40C G19C, the self-cleavage came out at 0.02.

As for A40C G19A, the self-cleavage turned out to be 0.07. For A39U G34C the value was 0.25; for A39U G34U, 0.53; for A39U G34A, 0.68.
